Experimental data published in publication PMC10436028 (RSC Advances, 2023).

Key:
Format in all cases: cell-based
A-375 cell line = experiment: MTT assay, melanoma A-375 cell line; conditions: Homo sapiens, A-375, 48 h, read-out: IC50 against A-375
Outline: (§1)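 Test compound dissolved in PBS with 0.5% DMSO and diluted in the same solvent. Cells were grown in DMEM with 10% FBS and 1% penicillin-streptomycin at 37 °C, 5% CO2. They were trypsinised, seeded and held 48 h, then given fresh medium. Exposure was 15.62–500 μM for 48 h. MTT (0.5 mg.mL−1) ran 4 h, formazan was dissolved in DMSO, and A570 read. Six vehicle wells per plate served as control. Viability was computed, in triplicate, as mean ± SD.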

MCF-7 cell line = experiment: MTT assay, breast cancer MCF-7 cell line; conditions: Homo sapiens, MCF7, 48 h, read-out: IC50 against MCF-7
Outline: as §1

HEK-293 cell line = experiment: MTT toxicity assay, normal cell line HEK-293; conditions: Homo sapiens, HEK293, 48 h, read-out: IC50 against HEK-293
Outline: as §1

| IC50 (A-375 cell line) [µM] | IC50 (MCF-7 cell line) [µM] | Structure (SMILES) | IC50 (HEK-293 cell line) [µM] |
| --- | --- | --- | --- |
| > 500 | > 500 | Cn1c(=O)c2c(nc(N3CCN(Cc4cn(CCc5ccccc5)nn4)CC3)n2C)n(C)c1=O [Compound 12e, 1,3,7-Trimethyl-8-(4-((1-phenethyl-1H-1,2,3-triazol-4-yl)methyl)piperazin-1-yl)-3,7-dihydro-1H-purine-2,6-dione] | > 500 |
| > 500 | > 500 | Cn1c(=O)c2c(nc(N3CCN(Cc4cn(Cc5ccccc5)nn4)CC3)n2C)n(C)c1=O [Compound 12a, 8-(4-((1-Benzyl-1H-1,2,3-triazol-4-yl)methyl)piperazin-1-yl)-1,3,7-trimethyl-3,7-dihydro-1H-purine-2,6-dione] | > 500 |
| > 500 | > 500 | Cn1c(=O)c2c(nc(N3CCN(Cc4cn(CCCCN5C(=O)c6ccccc6S5(=O)=O)nn4)CC3)n2C)n(C)c1=O [Compound 12m, 8-(4-((1-(4-(1,1-Dioxido-3-oxobenzo[d]isothiazol-2(3H)-yl)butyl)-1H-1,2,3-triazol-4-yl)methyl)piperazin-1-yl)-1,3,7-trimethyl-3,7-dihydro-1H-purine-2,6-dione] | > 500 |
| > 500 | > 500 | Cc1ccc(Cn2cc(CN3CCN(c4nc5c(c(=O)n(C)c(=O)n5C)n4C)CC3)nn2)cc1 [Compound 12f, 1,3,7-Trimethyl-8-(4-((1-(4-methylbenzyl)-1H-1,2,3-triazol-4-yl)methyl)piperazin-1-yl)-3,7-dihydro-1H-purine-2,6-dione] | > 500 |
| > 500 | > 500 | Cn1c(=O)c2c(nc(N3CCN(Cc4cn(CC(=O)OCc5ccccc5)nn4)CC3)n2C)n(C)c1=O [Compound 12b, Benzyl 2-(4-((4-(1,3,7-trimethyl-2,6-dioxo-2,3,6,7-tetrahydro-1H-purin-8-yl)piperazin-1-yl)methyl)-1H-1,2,3-triazol-1-yl)acetate] | > 500 |
| > 500 | > 500 | Cn1c(=O)c2c(nc(N3CCN(Cc4cn(C(c5ccccc5)c5ccccc5)nn4)CC3)n2C)n(C)c1=O [Compound 12c, 8-(4-((1-Benzhydryl-1H-1,2,3-triazol-4-yl)methyl)piperazin-1-yl)-1,3,7-trimethyl-3,7-dihydro-1H-purine-2,6-dione] | > 500 |
| > 500 | > 500 | Cn1c(=O)c2c(nc(N3CCN(Cc4cn(CCCCCN5C(=O)c6ccccc6C5=O)nn4)CC3)n2C)n(C)c1=O [Compound 12l, 8-(4-((1-(5-(1,3-Dioxoisoindolin-2-yl)pentyl)-1H-1,2,3-triazol-4-yl)methyl)piperazin-1-yl)-1,3,7-trimethyl-3,7-dihydro-1H-purine-2,6-dione] | > 500 |
| 418 ± 2 | 343 ± 3.6 | CN(Cc1cnc2nc(N)nc(N)c2n1)c1ccc(C(=O)N[C@@H](CCC(=O)O)C(=O)O)cc1 [MTX, methotrexate, reference compound] | 199 ± 2.4 |
| > 500 | > 500 | CCOC(=O)CCCn1cc(CN2CCN(c3nc4c(c(=O)n(C)c(=O)n4C)n3C)CC2)nn1 [Compound 12g, Ethyl 4-(4-((4-(1,3,7-trimethyl-2,6-dioxo-2,3,6,7-tetrahydro-1H-purin-8-yl)piperazin-1-yl)methyl)-1H-1,2,3-triazol-1-yl)butanoate] | > 500 |
| > 500 | > 500 | Cn1c(=O)c2c(nc(N3CCN(Cc4cn(CCCCCN5C(=O)c6ccccc6S5(=O)=O)nn4)CC3)n2C)n(C)c1=O [Compound 12o, 8-(4-((1-(5-(1,1-Dioxido-3-oxobenzo[d]isothiazol-2(3H)-yl)pentyl)-1H-1,2,3-triazol-4-yl)methyl)piperazin-1-yl)-1,3,7-trimethyl-3,7-dihydro-1H-purine-2,6-dione] | > 500 |
| > 500 | > 500 | Cn1c(=O)c2c(nc(N3CCN(Cc4cn(CCCc5ccccc5)nn4)CC3)n2C)n(C)c1=O [Compound 12d, 1,3,7-Trimethyl-8-(4-((1-(3-phenylpropyl)-1H-1,2,3-triazol-4-yl)methyl)piperazin-1-yl)-3,7-dihydro-1H-purine-2,6-dione] | > 500 |
| > 500 | > 500 | Cn1c(=O)c2c(nc(N3CCN(Cc4cn(CCCN5C(=O)c6ccccc6S5(=O)=O)nn4)CC3)n2C)n(C)c1=O [Compound 12n, 8-(4-((1-(3-(1,1-Dioxido-3-oxobenzo[d]isothiazol-2(3H)-yl)propyl)-1H-1,2,3-triazol-4-yl)methyl)piperazin-1-yl)-1,3,7-trimethyl-3,7-dihydro-1H-purine-2,6-dione] | > 500 |
| 367 ± 3.4 | 175 ± 3.2 | CCCCCCCCCCn1cc(CN2CCN(c3nc4c(c(=O)n(C)c(=O)n4C)n3C)CC2)nn1 [Compound 12k, 8-(4-((1-Decyl-1H-1,2,3-triazol-4-yl)methyl)piperazin-1-yl)-1,3,7-trimethyl-3,7-dihydro-1H-purine-2,6-dione] | > 500 |
| 371 ± 2.5 | 260 ± 2.2 | CCCCCCn1cc(CN2CCN(c3nc4c(c(=O)n(C)c(=O)n4C)n3C)CC2)nn1 [Compound 12i, 8-(4-((1-Hexyl-1H-1,2,3-triazol-4-yl)methyl)piperazin-1-yl)-1,3,7-trimethyl-3,7-dihydro-1H-purine-2,6-dione] | 371 ± 2.3 |
| 498 ± 2 | 306 ± 1.8 | CCCCCCCn1cc(CN2CCN(c3nc4c(c(=O)n(C)c(=O)n4C)n3C)CC2)nn1 [Compound 12h, 8-(4-((1-Heptyl-1H-1,2,3-triazol-4-yl)methyl)piperazin-1-yl)-1,3,7-trimethyl-3,7-dihydro-1H-purine-2,6-dione] | > 500 |
| 323 ± 2.6 | 245 ± 2.3 | CCCCCCCCn1cc(CN2CCN(c3nc4c(c(=O)n(C)c(=O)n4C)n3C)CC2)nn1 [Compound 12j, 1,3,7-Trimethyl-8-(4-((1-octyl-1H-1,2,3-triazol-4-yl)methyl)piperazin-1-yl)-3,7-dihydro-1H-purine-2,6-dione] | 418 ± 2.4 |
